Measured values as given in PMC3582904 (International Journal of Oncology, 2012).
Where two headings read alike, the source gives them in different places. Marks after values point to notes of the source that are not given here.

Legend:
[1] = system: MSTO211H cells; experiment: WST-1 cell proliferation assay, MSTO211H; format: cell-based, human; conditions: 72 h, read-out: IC50 against MSTO211H cells
Outline: (§1)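 Cells at 1×10^4 per well in RPMI-1640/10% FBS were exposed for 72 h to test compound at 20 to 200 μM, with DMSO final 1.0%. Vehicle controls received matching DMSO. WST-1 reagent was then added, and absorbance was read at 450 nm against a 690 nm reference. IC50 was taken from the dose-response; means ± SD.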

[2] = system: EHMES-10 cells; experiment: Orthotopic implantation model, EHMES-10 cells in SCID mice; format: in vivo; conditions: for Pleural effusion Incidence / Thoracic tumor Incidence: day 30; for Pleural effusion Volume / Thoracic tumor Weight: day 30, median (range); for survival time compared to control group: P<0.01
Outline: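 Male SCID mice aged 6–8 weeks received 3×10^6 EHMES-10 cells in PBS into the thoracic cavity. On day 7 they were randomized, […], to vehicle (40% DMSO in PBS), MEK inhibitor (20, 30, 40 mg/kg), PI3K inhibitor (12.5, 25, 50 mg/kg) or 30 + 25 mg/kg combined, given i.p. twice weekly. Mice were killed on day 30; tumor weighed, effusion volume measured. Medians (ranges), Mann-Whitney; survival by Kaplan-Meier/log-rank.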

[3] = Side effects in EHMES-10 cell-bearing SCID mice; format: in vivo; conditions: day 30, median (range)
[4] = system: MSTO211H cells; experiment: DNA fragmentation assay; format: cell-based, human; conditions: single agent, 24 h, dose-dependent
Outline: (§2)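 Apoptosis was scored after 24 h exposure to either MEK or PI3K inhibitor or their combination, in RPMI-1640/10% FBS with DMSO final 1.0%. Cytoplasmic histone-associated DNA fragments were quantified with the Cell Death Detection ELISA kit. Means ± SD, ANOVA with Dunnett's test.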

[5] = system: EHMES-10 cells; experiment: DNA fragmentation assay; format: cell-based, human; conditions: EHMES-10, single agent, 24 h, dose-dependent
Outline: as §2

[6] = system: EHMES-10 cells; experiment: Western blot analysis of cultured EHMES-10 cells; format: cell-based, human; conditions: EHMES-10, 80 μM, 24 h
Outline: (§3)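 Cultured cells received 80 μM MEK inhibitor and/or 80 μM PI3K inhibitor for 24 h. Lysates were cleared at 15,000 × g, 15 min, 4°C, resolved on 7.5–15% gels, transferred to nitrocellulose and immunoblotted; three independent experiments.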

[7] = system: EHMES-10 cells; format: in vivo, SCID mice; conditions: thoracic tumors, day 30; for expression of p27kip1 and 89 kDa cleaved PARP (western blot of tumors): 30 mg/kg U0126, 25 mg/kg LY294002 or combination
Outline: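 Thoracic tumors were excised on day 30 from SCID mice given i.p. test compounds twice weekly in 40% DMSO/PBS. Paraffin sections were immunostained for phospho-ERK1/2, phospho-Akt and p27kip1 (Envision method, Fuchsin+ chromogen). Tumor homogenates were lysed in Tris/NaCl/Triton/NaF/Na3VO4 buffer, cleared at 15,000 × g, separated on 7.5–15% gels and immunoblotted.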

[8] = system: EHMES-10 cells; experiment: WST-1 cell proliferation assay, EHMES-10; format: cell-based, human; conditions: 72 h, read-out: IC50 against EHMES-10 cells
Outline: as §1

[9] = cited from earlier work
[10] = system: EHMES-10 cells; experiment: Cell cycle analysis; format: cell-based, human; conditions: 24 h; for percentage of cells in sub-G1 phase compared to control: EHMES-10, 80 μM each agent; for G1-phase population compared to control: EHMES-10, 80 μM, P<0.05
Outline: (§4)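 Cells grown in RPMI-1640 with 10% FBS at 37°C and 5% CO2 were exposed to 80 μM MEK inhibitor, 80 μM PI3K inhibitor or both for 24 h (DMSO final 1.0%). They were then trypsinized, and nuclei were stained with propidium iodide (CycleTest Plus kit). Phase profiles came from FACScan flow cytometry. Three independent runs; means ± SD, ANOVA with Dunnett's test.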

[11] = system: MSTO211H cells; experiment: Cell cycle analysis; format: cell-based, human; conditions: 24 h; for percentage of cells in sub-G1 phase compared to control: 80 μM each agent; for G1-phase population compared to control: 80 μM, P<0.05
Outline: as §4

[12] = system: MSTO211H cells; experiment: Western blot analysis of cultured MSTO211H cells; format: cell-based, human; conditions: 80 μM, 24 h
Outline: as §3

[13] = patients with advanced non-small cell lung, breast, colon, and pancreatic cancers; diarrhea, nausea, asthenia, rash, anorexia; cited from earlier work
[14] = 25 mg/kg LY294002, alone or with 30 mg/kg U0126
[15] = 30 mg/kg U0126, alone or with 25 mg/kg LY294002

In the case of `O=c1cc(N2CCOCC2)oc2c(-c3ccccc3)cccc12` [LY294002], the IC50 ([1]; Homo sapiens, MSTO-211H) is reported as 29.9 µM, the “Pleural effusion Incidence” value ([2]; 25 mg/kg i.p. twice/week) is reported as 1/5 and the “Thoracic tumor Incidence” value ([2]; 25 mg/kg i.p. twice/week) is reported as 3/5. For the same compound, the “Pleural effusion Volume” value ([2]; 25 mg/kg i.p. twice/week) was 0 (0–10)^a μl, the “Thoracic tumor Weight” value ([2]; 25 mg/kg i.p. twice/week) was 69.1 (0–481.6)^a mg and the “survival time compared to control group” value ([2]; 50 mg/kg i.p. twice a week) was “significantly prolonged”. The “Pleural effusion Incidence” value ([2]; 50 mg/kg i.p. twice/week) was 0/5, the “Thoracic tumor Incidence” value ([2]; 50 mg/kg i.p. twice/week) was 2/5 and the “Pleural effusion Volume” value ([2]; 50 mg/kg i.p. twice/week) was 0 (−)^a μl. The “Thoracic tumor Weight” value ([2]; 50 mg/kg i.p. twice/week) was 0 (0–41)^a mg, the ALT ([3]; 25 mg/kg i.p. twice/week) was 19 (15–72) IU/l and the AST ([3]; 25 mg/kg i.p. twice/week) was 46 (37–117) IU/l. For the same compound, the BUN ([3]; 25 mg/kg i.p. twice/week) was 20.2 (17.9–23.0) mg/dl, the Cre ([3]; 25 mg/kg i.p. twice/week) was 0.11 (0.06–0.20) mg/dl and the “TP (serum total protein)” value ([3]; 25 mg/kg i.p. twice/week) was 4.3 (3.9–5.6) g/dl. The “Weight (body weight)” value ([3]; 25 mg/kg i.p. twice/week) was 25.4 (24.4–26.3) g, the ALT ([3]; 50 mg/kg i.p. twice/week) was 25 (16–42) IU/l and the AST ([3]; 50 mg/kg i.p. twice/week) was 51 (46–92) IU/l. The BUN ([3]; 50 mg/kg i.p. twice/week) was 21.0 (16.4–23.2) mg/dl, the Cre ([3]; 50 mg/kg i.p. twice/week) was 0.09 (0.07–0.12)^a mg/dl and the “TP (serum total protein)” value ([3]; 50 mg/kg i.p. twice/week) was 4.4 (3.9–5.6) g/dl. For the same compound, the “Weight (body weight)” value ([3]; 50 mg/kg i.p. twice/week) was 24.4 (22.7–26.3) g, the “apoptosis by DNA fragmentation analysis” value [4] was “induced apoptosis” and the “apoptosis by DNA fragmentation analysis” value [5] was “induced apoptosis”. The “HIF1α and VEGF expression” value [6] was “inhibited”, the “cyclin D1 expression” value [6] was “decrease” and the “level of 89 kDa cleaved PARP” value [6] was “increased”. The “levels of phospho-Bad and procaspase 3” value [6] was “decreased”, the “phosphorylation of Akt, p70S6K, S6 and GSK3β” value [6] was “suppressed” and the “Akt phosphorylation (western blot of tumors)” value [7, 14] was “inhibited”. The “phospho-Akt-positive tumor cells (immunohistochemistry)” value [7, 14] was “reduced”, the “expression of p27kip1 and 89 kDa cleaved PARP (western blot of tumors)” value [7] was “increased” and the IC50 ([8]; Homo sapiens) was 20.7 µM. The side effects ([9]; administration reduced to three days per week) was “side effects were not shown”, the side effects ([9]; daily intraperitoneal 100 mg/kg, mice with ovarian cancer) was “body weight loss and dry skin” and the “percentage of cells in sub-G1 phase compared to control” value (“percentage of cells in sub-G1 phase” below) [10] was “significantly increased”. For the same compound, the “G1-phase population compared to control” value [10] was “significantly increased”, the “percentage of cells in sub-G1 phase” value [11] was “significantly increased” and the “G1-phase population compared to control” value [11] was “significantly increased”. The “level of 89 kDa cleaved PARP” value [12] was “increased” and the “levels of phospho-Bad and procaspase 3” value [12] was “decreased”.

For `O=C(NOCC1CC1)c1ccc(F)c(F)c1Nc1ccc(I)cc1Cl` [CI-1040], the toxicities in patients [13] is given as “mild or moderate toxicities”.

In the case of `N#CC(=C(/N)Sc1ccccc1N)/C(C#N)=C(/N)Sc1ccccc1N` [U0126], the IC50 ([1]; WST-1 assay) is reported as 39 µM, the “survival time compared to control group” value ([2]; 30 mg/kg i.p. twice a week) is reported as “significantly prolonged” and the “Pleural effusion Incidence” value ([2]; 30 mg/kg i.p. twice/week) is reported as 1/5. The “Thoracic tumor Incidence” value ([2]; 30 mg/kg i.p. twice/week) was 4/5, the “Pleural effusion Volume” value ([2]; 30 mg/kg i.p. twice/week) was 0 (0–100)^a μl and the “Thoracic tumor Weight” value ([2]; 30 mg/kg i.p. twice/week) was 31.3 (0–59.2)^a mg. The “survival time compared to control group” value ([2]; 40 mg/kg i.p. twice a week) was “significantly prolonged”, the “Pleural effusion Incidence” value ([2]; 40 mg/kg i.p. twice/week) was 0/5 and the “Thoracic tumor Incidence” value ([2]; 40 mg/kg i.p. twice/week) was 3/5. For the same compound, the “Pleural effusion Volume” value ([2]; 40 mg/kg i.p. twice/week) was 0 (−)^a μl, the “Thoracic tumor Weight” value ([2]; 40 mg/kg i.p. twice/week) was 14.6 (0–191.3)^a mg and the ALT ([3]; 30 mg/kg i.p. twice/week) was 30 (20–60) IU/l. The AST ([3]; 30 mg/kg i.p. twice/week) was 48 (44–64) IU/l, the BUN ([3]; 30 mg/kg i.p. twice/week) was 22.2 (15.4–24.0) mg/dl and the Cre ([3]; 30 mg/kg i.p. twice/week) was 0.10 (0.08–0.15) mg/dl. The “TP (serum total protein)” value ([3]; 30 mg/kg i.p. twice/week) was 4.3 (4.0–5.0) g/dl, the “Weight (body weight)” value ([3]; 30 mg/kg i.p. twice/week) was 24.1 (23.5–27.2) g and the ALT ([3]; 40 mg/kg i.p. twice/week) was 45 (31–80) IU/l. The AST ([3]; 40 mg/kg i.p. twice/week) was 75 (53–111) IU/l, the BUN ([3]; 40 mg/kg i.p. twice/week) was 19.1 (15.3–22.1) mg/dl and the Cre ([3]; 40 mg/kg i.p. twice/week) was 0.07 (0.05–0.12)^a mg/dl. The “TP (serum total protein)” value ([3]; 40 mg/kg i.p. twice/week) was 5.0 (4.4–6.6) g/dl, the “Weight (body weight)” value ([3]; 40 mg/kg i.p. twice/week) was 24.9 (23.3–25.9) g and the “apoptosis by DNA fragmentation analysis” value [4] was “induced apoptosis”. For the same compound, the “apoptosis by DNA fragmentation analysis” value [5] was “induced apoptosis”, the “HIF1α and VEGF expression” value [6] was “decreased” and the “cyclin D1 expression” value [6] was “decrease”. For the same compound, the “level of 89 kDa cleaved PARP” value [6] was “increased”, the “levels of phospho-Bad and procaspase 3” value [6] was “decreased” and the “phosphorylation of ERK1/2 and p90RSK” value [6] was “blocked”. The “expression of p27kip1 and 89 kDa cleaved PARP (western blot of tumors)” value [7] was “increased”, the “ERK1/2 phosphorylation (western blot of tumors)” value [7, 15] was “inhibited” and the “phospho-ERK1/2-positive tumor cells (immunohistochemistry)” value [7, 15] was “reduced”. For the same compound, the IC50 ([8]; WST-1 assay) was 66.8 µM, the “percentage of cells in sub-G1 phase” value [10] was “significantly increased” and the “G1-phase population compared to control” value [10] was “significantly increased”. For the same compound, the “percentage of cells in sub-G1 phase” value [11] was “significantly increased”, the “G1-phase population compared to control” value [11] was “significantly increased” and the “cyclin D1 expression” value [12] was “decrease”. For the same compound, the “level of 89 kDa cleaved PARP” value [12] was “increased” and the “levels of phospho-Bad and procaspase 3” value [12] was “decreased”.
